In ChEMBL document CHEMBL2169813, “Cell death triggered by synthetic flavonoids in human leukemia cells is amplified by the inhibition of extracellular signal-regulated kinase signaling” (Eur J Med Chem, 2012):
Activity calls are given as the source filed them. No cut-off for these calls is given here.

What was measured:
HL-60 [1] = test: Cell cycle arrest in human HL60 cells assessed as accumulation at G2/M phase at 30 uM incubated for 24 hrs by flow cytometry (reference value: 33.2 +/- 2.1%); type: functional
HL-60 [2] = test: Cytotoxicity against human HL60 cells assessed as cell viability after 48 hrs at 30 uM by MTT assay; type: functional; conditions: HL-60, 48 h, read-out: Activity
How it was run: (§1)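 HL-60 cells, quiescent (fresh) PBMC and phytohemagglutinin-activated healthy human PBMC cultured 48 h over a concentration range of compound. Proliferation measured. Means ± SE of two independent experiments, each in triplicate.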

HL-60 [3] = test: Induction of apoptosis in human HL60 cells assessed as hypodiploid cells level at 30 uM incubated for 24 hrs in presence of caspase inhibitor z-VAD-fmk by flow cytometry; type: functional, cell-based
How it was run: (§2)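 HL-60 cells given 30 µM compound for 24 h, alone or with z-VAD-fmk (100 µM), z-DEVD-fmk, z-IETD-fmk or z-LEHD-fmk (each 50 µM). Propidium iodide staining, hypodiploid cells quantified by flow cytometry. Three independent experiments, each in triplicate.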

HL-60 [4] = test: Induction of cytochrome-c release in human HL60 cells at 30 uM incubated for 24 hrs by immunoblotting method; type: functional, cell-based
How it was run: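 HL-60 cells treated 24 h with 30 µM compound. Cytosolic extracts immunoblotted for cytochrome c released from mitochondria. β-Actin used as loading control.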

HL-60 [5] = test: Induction of procaspase-3 processing in human HL60 cells at 30 uM incubated for 24 hrs by immunoblotting method; type: functional, cell-based
How it was run: (§3)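 HL-60 cells (1 × 10⁶/mL) exposed to compound, harvested at 24 h. Lysed in Tris-HCl pH 7.4/Triton X-100 buffer with phosphatase and protease inhibitors, 15 min at 4 °C. Equal protein run on SDS-PAGE (7.5% PARP, 12.5% caspases) and immunoblotted on PVDF. β-Actin used as loading control.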

[6] = molecular target: T1, MAP kinase p38 (Homo sapiens) (UniProt O15264+Q15759+Q16539+P53778); test: Induction of p38MAPK phosphorylation in human HL60 cells after 30 mins by Western blotting; type: cell-based; conditions: HL-60
How it was run: (§4)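 HL-60 cells (1 × 10⁶/mL) treated with compound (10–30 µM) for various times. Where used, PD98059 (10 µM) was added 1 h beforehand. Lysates run on 10% SDS-PAGE and immunoblotted for phosphorylated ERK 1/2, JNK/SAPK or p38MAPK. Blots stripped and reprobed for the total kinase as loading control.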

HL-60 [7] = test: Cytotoxicity against human HL60 cells after 72 hrs by MTT assay; type: functional, cell-based; conditions: HL-60, 72 h
How it was run: (§5)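 MTT colorimetric assay on HL-60 and HL-60/MX1 cells (RPMI 1640, 10% heat-inactivated FBS), 72 h exposure, absorbance 570 nm. IC50 obtained graphically by curve fitting. Means ± S.E. of three independent experiments, each in triplicate.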

HL-60 [8] = test: Increase in apoptosis in human HL60 cells assessed as hypodiploid cells level incubated for 24 hrs in presence of 10 uM MEK1/2 inhibitor PD98059 by flow cytometry (reference value: 15%); type: functional
How it was run: (§6)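 HL-60 cells preincubated 1 h with PD98059 (10 µM), SP600125 (10 µM) or SB203580 (2 µM), then treated with compound. Hypodiploid (apoptotic) cells quantified by flow cytometry of propidium iodide-stained nuclei. Three independent experiments, each in triplicate.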

PBMC = test: Induction of MLL gene cleavage in human proliferating PBMCs at 30 uM incubated for 16 hrs by inverse PCR method; type: functional, cell-based
How it was run: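 Peripheral blood mononuclear cells exposed to 30 µM compound for 16 h. Genomic DNA digested with Xba I and circularised. Nested inverse PCR (MF1–MR1, then MF2–MR2). Wild-type MLL removed by Pvu II digestion before PCR to reveal rearrangement products.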

HL-60 [9] = test: Induction of procaspase-8 hydrolysis in human HL60 cells at 30 uM incubated for 24 hrs by immunoblotting method; type: functional, cell-based; how it was run: as §3
[10] = molecular target: T2, c-Jun N-terminal kinase, JNK (Homo sapiens) (UniProt P45983+P53779+P45984); test: Induction of JNK/SAPK phosphorylation in human HL60 cells after 6 hrs by Western blotting; type: cell-based; conditions: HL-60; how it was run: as §4
HL-60 [11] = test: Cell cycle arrest in human HL60 cells assessed as accumulation at S phase at 10 uM incubated for 24 hrs by flow cytometry (reference value: 16.7 +/- 0.5%); type: functional
HL-60 [12] = test: Cell cycle arrest in human HL60 cells assessed as accumulation at G2/M phase at 10 uM incubated for 24 hrs by flow cytometry (reference value: 33.2 +/- 2.1%); type: functional
HL-60 [13] = test: Cell cycle arrest in human HL60 cells assessed as accumulation at subG1 phase at 30 uM incubated for 24 hrs by flow cytometry (reference value: 2.3 +/- 0.5%); type: functional
[14] = Cytotoxicity against human HL60/MX1 cells after 72 hrs by MTT assay; type: functional, cell-based; conditions: HL60/MX1, 72 h; how it was run: as §5
HL-60 [15] = test: Induction of apoptosis in human HL60 cells assessed as hypodiploid cells level at 30 uM incubated for 24 hrs in presence of caspase-8 inhibitor z-IETD-fmk by flow cytometry; type: functional, cell-based; how it was run: as §2
HL-60 [16] = test: Induction of caspase activation in human HL60 cells assessed as increase in PARP cleavage at 30 uM incubated for 24 hrs by immunoblotting method; type: functional, cell-based; how it was run: as §3
HL-60 [17] = test: Cell cycle arrest in human HL60 cells assessed as accumulation at subG1 phase at 10 uM incubated for 24 hrs by flow cytometry (reference value: 2.3 +/- 0.5%); type: functional
[18] = molecular target: T3, Mitogen-activated protein kinase; ERK1/ERK2 (Homo sapiens) (UniProt P27361+P28482); test: Induction of ERK1/2 phosphorylation in human HL60 cells after 30 mins in presence of 10 uM MEK1/2 inhibitor PD98059 by Western blotting; type: cell-based; conditions: HL-60; how it was run: as §4
HL-60 [19] = test: Cytotoxicity against human HL60 cells at 100 uM after 72 hrs by MTT assay
HL-60 [20] = test: Induction of apoptosis in human HL60 cells assessed as incidence of condensed and fragmented chromatin at 30 uM incubated for 24 hrs by fluorescent microscopy; type: functional, cell-based
HL-60 [21] = test: Induction of apoptosis in human HL60 cells assessed as hypodiploid cells level incubated for 24 hrs in presence of 10 uM JNK/SAPK inhibitor SP600125 by flow cytometry; type: functional, cell-based; how it was run: as §6
HL-60 [22] = test: Cell cycle arrest in human HL60 cells assessed as accumulation at G1 phase at 30 uM incubated for 24 hrs by flow cytometry (reference value: 48 +/- 1.6%); type: functional
HL-60 [23] = test: Induction of procaspase-7 processing in human HL60 cells at 30 uM incubated for 24 hrs by immunoblotting method; type: functional, cell-based; how it was run: as §3
[24] = molecular target: T2, c-Jun N-terminal kinase, JNK (Homo sapiens); test: Induction of JNK/SAPK phosphorylation in human HL60 cells after 30 mins by Western blotting; type: cell-based; conditions: HL-60; how it was run: as §4
HL-60 [25] = test: Induction of apoptosis in human HL60 cells assessed as hypodiploid cells level incubated for 24 hrs in presence of 2 uM p38MAPK inhibitor SB203580 by flow cytometry; type: functional, cell-based; how it was run: as §6
HL-60 [26] = test: Induction of p21'Cip1 protein expression in human HL60 cells at 30 uM incubated for 24 hrs by Western blotting method; type: functional, cell-based; how it was run: as §3
HL-60 [27] = test: Induction of Bid protein cleavage in human HL60 cells at 30 uM incubated for 24 hrs by Western blotting method; type: functional, cell-based; how it was run: as §3
HL-60 [28] = test: Induction of DNA fragmentation in human HL60 cells at 30 uM incubated for 24 hrs by agarose gel electrophoresis; type: functional, cell-based
How it was run: (§7)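 HL-60 cells treated with the indicated concentrations. Genomic DNA extracted, run on agarose gel and visualised under UV after ethidium bromide staining, looking for internucleosomal fragmentation.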

HL-60 [29] = test: Cell cycle arrest in human HL60 cells assessed as accumulation at S phase at 30 uM incubated for 24 hrs by flow cytometry (reference value: 16.7 +/- 0.5%); type: functional
HL-60 [30] = test: Induction of apoptosis in human HL60 cells assessed as changes in nuclear morphology at 30 uM incubated for 24 hrs by fluorescence microscopy (reference value: 4.9 +/- 1.0%)
[31] = molecular target: T3, Mitogen-activated protein kinase; ERK1/ERK2 (Homo sapiens); test: Induction of ERK1/2 phosphorylation in human HL60 cells after 30 mins by Western blotting; type: cell-based; conditions: HL-60; how it was run: as §4
[32] = Cytotoxicity against human proliferating PBMCs assessed as cell viability after 48 hrs at 30 uM by MTT assay; type: cell-based, PBMC; conditions: read-out: Activity; how it was run: as §1
HL-60 [33] = test: Induction of apoptosis in human HL60 cells assessed as hypodiploid cells level at 30 uM incubated for 24 hrs in presence of caspase-3 and -7 inhibitor z-DEVD-fmk by flow cytometry; type: functional, cell-based; how it was run: as §2
HL-60 [34] = test: Induction of apoptosis in human HL60 cells assessed as hypodiploid cells level at 30 uM incubated for 24 hrs in presence of caspase-9 inhibitor z-LEHD-fmk by flow cytometry; type: functional, cell-based; how it was run: as §2
[35] = molecular target: T1, MAP kinase p38 (Homo sapiens); test: Induction of p38MAPK phosphorylation in human HL60 cells after 4 hrs by Western blotting; type: cell-based; conditions: HL-60; how it was run: as §4
[36] = molecular target: T3, Mitogen-activated protein kinase; ERK1/ERK2 (Homo sapiens); test: Induction of ERK1/2 phosphorylation in human HL60 cells after 6 hrs by Western blotting; type: cell-based; conditions: HL-60; how it was run: as §4
HL-60 [37] = test: Cell cycle arrest in human HL60 cells assessed as accumulation at G1 phase at 10 uM incubated for 24 hrs by flow cytometry (reference value: 48 +/- 1.6%); type: functional
HL-60 [38] = test: Induction of cyclin D1 protein expression in human HL60 cells at 30 uM incubated for 24 hrs by Western blotting method; type: functional, cell-based; how it was run: as §3
HL-60 [39] = test: Induction of procaspase-6 processing in human HL60 cells at 30 uM incubated for 24 hrs by immunoblotting method; type: functional, cell-based; how it was run: as §3
HL-60 [40] = test: Induction of procaspase-9 cleavage in human HL60 cells at 30 uM incubated for 24 hrs by immunoblotting method; type: functional, cell-based; how it was run: as §3
HL-60 [41] = test: Induction of DNA fragmentation in human HL60 cells at 10 uM incubated for 24 hrs by agarose gel electrophoresis; type: functional, cell-based; how it was run: as §7

T3 sequence (P27361 whole entry, looked up): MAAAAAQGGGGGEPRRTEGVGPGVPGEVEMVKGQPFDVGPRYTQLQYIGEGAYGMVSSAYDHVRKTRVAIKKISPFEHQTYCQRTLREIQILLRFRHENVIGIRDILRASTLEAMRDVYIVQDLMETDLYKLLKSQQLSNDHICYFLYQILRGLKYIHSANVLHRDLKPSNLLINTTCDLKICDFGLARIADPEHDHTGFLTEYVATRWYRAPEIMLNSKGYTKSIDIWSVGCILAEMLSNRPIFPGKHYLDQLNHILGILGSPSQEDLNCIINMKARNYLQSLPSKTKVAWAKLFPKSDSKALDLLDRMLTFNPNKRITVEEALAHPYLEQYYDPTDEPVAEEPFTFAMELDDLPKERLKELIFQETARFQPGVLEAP
T3 sequence (P28482 whole entry, looked up): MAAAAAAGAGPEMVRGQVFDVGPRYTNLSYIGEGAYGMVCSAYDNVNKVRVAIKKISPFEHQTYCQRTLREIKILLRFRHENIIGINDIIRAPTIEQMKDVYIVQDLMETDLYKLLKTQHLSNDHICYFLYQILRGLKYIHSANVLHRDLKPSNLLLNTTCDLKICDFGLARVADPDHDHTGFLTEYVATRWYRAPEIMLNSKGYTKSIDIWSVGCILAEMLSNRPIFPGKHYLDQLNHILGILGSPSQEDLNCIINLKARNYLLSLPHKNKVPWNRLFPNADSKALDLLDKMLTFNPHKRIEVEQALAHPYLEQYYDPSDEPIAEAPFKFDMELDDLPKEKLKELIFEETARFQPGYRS

SMILES: COC(=O)c1c(C)c(C)cc2c(=O)cc(-c3ccccc3C)oc12
- Activity (HL-60 [1]): 11.8%
- viability at 30 µM (HL-60 [2]): 25%
- Activity (HL-60 [3]): inactive
- Activity (HL-60 [4]): Active
- Activity (HL-60 [5]): Active
- Activity [6]: Active
- IC50 (HL-60 [7]): 10.1 µM
- Activity (HL-60 [8]): 25%
- Activity (PBMC): Active
- Activity (HL-60 [9]): Active
- Activity [10]: Active
- Activity (HL-60 [11]): 16.6%
- Activity (HL-60 [12]): 24.4%
- Activity (HL-60 [13]): 28.5%
- IC50 [14]: 18.9 µM
- Activity (HL-60 [15]): inactive
- Activity (HL-60 [16]): Active
- Activity (HL-60 [17]): 5.5%
- Activity [18]: inactive
- Activity (HL-60 [19]): Active
- Activity (HL-60 [20]): Active
- Activity (HL-60 [21]): Active
- Activity (HL-60 [22]): 48.1%
- Activity (HL-60 [23]): Active
- Activity [24]: Active
- Activity (HL-60 [25]): Active
- Activity (HL-60 [26]): Active
- Activity (HL-60 [27]): Active
- Activity (HL-60 [28]): Active
- Activity (HL-60 [29]): 7.6%
- Activity (HL-60 [30]): 26.9%
- Activity [31]: Active
- viability at 48 h, 30 µM [32]: 75%
- Activity (HL-60 [33]): inactive
- Activity (HL-60 [34]): inactive
- Activity [35]: inactive
- Activity [36]: Active
- Activity (HL-60 [37]): 53%
- Activity (HL-60 [38]): Active
- Activity (HL-60 [39]): Active
- Activity (HL-60 [40]): Active
- Activity (HL-60 [41]): Active
